Data on two compounds can be found in ChEMBL document CHEMBL2177013, “Synthesis and biological evaluation of tylophorine-derived dibenzoquinolines as orally active agents: exploration of the role of tylophorine e ring on biological activity” (J Med Chem, 2012).

≈ marks a conversion by molar mass, not a printed value.

Tested on in one data set: not listed separately
In words: Solubility in DMSO. The format is physicochemical.
Settings: not given
A digest of the protocol:
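Compound dissolved in DMSO with sonication; maximal volume before precipitation measured and used to calculate saturation solubility.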
For orientation: solubility means how much of the substance goes into solution per volume. Compound `COc1cc2c3c(c4cc(OC)c(OC)cc4c2cc1OC)CN1CCCCC1C3` (stereo not given) had a solubility of 12.3 mM (≈ 5.01 mg/mL).

Take `CCN1CCc2c(c3cc(OC)c(OC)cc3c3cc(OC)c(OC)cc23)C1`: the solubility was determined as 50 mM (≈ 19.1 mg/mL).

Another data set deals with SF-268. As to the kind of experiment: Growth inhibition of human SF268 cells. Format: functional.
Settings: not given
The essentials:
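SF-268 glioblastoma cells seeded 7500 cells/well in 96-well plates; growth inhibition measured with compound. GI50 as mean of at least three experiments, each in duplicate; paclitaxel positive control.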
As usually defined, the GI50 is the concentration giving 50% growth inhibition. Higher therefore signals less potent growth inhibition. `COc1cc2c3c(c4cc(OC)c(OC)cc4c2cc1OC)CN1CCCCC1C3` (stereo not given) came in with a GI50 of 140 nM.

In a further data set the test system is HepG2. In words: Growth inhibition of human HepG2 cells. The format is functional.
Settings: not given
A digest of the protocol:
(§1)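 Cells seeded per well: NUGC-3 4500, HONE-1 6000, MCF-7 6500, NCI-H460 2500, HepG2 10000, A549 5000; A549 grown in RPMI 1640 with 2 g/L NaHCO₃, 2 mM L-glutamine and 10% FBS. GI₅₀ = concentration giving 50% growth inhibition, mean of at least three experiments each in duplicate. Paclitaxel served as positive control.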
In turn, `CCN1CCc2c(c3cc(OC)c(OC)cc3c3cc(OC)c(OC)cc23)C1` registered a GI50 of 1000 nM.

Tested on in another data set: not listed separately
As to the kind of experiment: Solubility in DMA. Format: physicochemical.
Settings: not given
`COc1cc2c3c(c4cc(OC)c(OC)cc4c2cc1OC)CN1CCCCC1C3` (stereo not given): the solubility entry is reported as “soluble”.

In the case of `CCN1CCc2c(c3cc(OC)c(OC)cc3c3cc(OC)c(OC)cc23)C1`, the solubility entry is recorded as “soluble”.

In a further data set the test system is MCF7. In words: Growth inhibition of human MCF7 cells. Format: functional.
Settings: not given
A digest of the protocol: as §1
For `COc1cc2c3c(c4cc(OC)c(OC)cc4c2cc1OC)CN1CCCCC1C3` (stereo not given), it took 110 nM to inhibit growth by half (GI50).

The compound `CCN1CCc2c(c3cc(OC)c(OC)cc3c3cc(OC)c(OC)cc23)C1` came in with a GI50 of 750 nM.

The next data set relates to Transmissible gastroenteritis virus. In words: Antiviral activity against Transmissible gastroenteritis virus infected in ST cells pre-treated 2 hrs before virus infection measured 6 hrs post virus infection by immunofluorescent assay. The format is functional, organism-based. Conditions: Alphacoronavirus 1, ST. A digest of the protocol: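 ST cells, with or without 2 h compound pretreatment (10 concentrations), infected with TGEV at MOI 10. Immunofluorescence with anti-spike and anti-nucleocapsid antibodies at 6 hpi. EC50 from dose–response curves, mean of at least three experiments, each in duplicate.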
As usually defined, the EC50 is the concentration that produces a half-maximal response. On to `COc1cc2c3c(c4cc(OC)c(OC)cc4c2cc1OC)CN1CCCCC1C3` (stereo not given), for which the half-maximal effective concentration (EC50) was found to be 30 nM.

For the compound `CCN1CCc2c(c3cc(OC)c(OC)cc3c3cc(OC)c(OC)cc23)C1`, the concentration for a half-maximal effect (EC50) worked out at 1650 nM.

Tested on in a further data set: not listed separately
In words: Growth inhibition of human HONE1 cells. Format: functional.
Settings: not given
A digest of the protocol: as §1
Regarding `COc1cc2c3c(c4cc(OC)c(OC)cc4c2cc1OC)CN1CCCCC1C3` (stereo not given), halving of growth (GI50) required 140 nM.

Turning to `CCN1CCc2c(c3cc(OC)c(OC)cc3c3cc(OC)c(OC)cc23)C1`, the GI50 was determined as 1570 nM.

Tested on in the next data set: not listed separately
In words: Oral bioavailability in Sprague-Dawley rat at 3 mg/kg by HPLC-MS method. Format: ADME, organism-based. Conditions: in vivo. The essentials:
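Male rats (330−380 g, 9−10 weeks), jugular vein cannula implanted 1 day before, fasted. 3 mg/kg given iv or orally (n = 3) in DMA/PEG400 30/70 v/v. Blood (150 μL) drawn at 0, 2, 5 (iv only), 15, 30 min and 1, 2, 4, 6, 8, 12, 24 h; plasma analysed by HPLC-MS; noncompartmental analysis.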
Usually bioavailability stands for the share of a dose that reaches the circulation, judged against a reference dose that is usually intravenous. `COc1cc2c3c(c4cc(OC)c(OC)cc4c2cc1OC)CN1CCCCC1C3` (stereo not given) displayed a bioavailability of 53%.

The next data set relates to NUGC-3. As to the kind of experiment: Growth inhibition of human NUGC3 cells. Format: functional.
Settings: not given
The essentials: as §1
For the compound `COc1cc2c3c(c4cc(OC)c(OC)cc4c2cc1OC)CN1CCCCC1C3` (stereo not given), the GI50 amounted to 140 nM.

`CCN1CCc2c(c3cc(OC)c(OC)cc3c3cc(OC)c(OC)cc23)C1` displayed a GI50 of 620 nM.

Tested on in a further data set: not listed separately
As to the kind of experiment: Cytotoxicity against mouse RAW264.7 cells. The format is cell-based.
Settings: not given
The essentials:
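RAW264.7 cells stimulated with LPS/IFNγ and compound-treated in parallel with the NO assay; CC50 taken as concentration giving 50% inhibition of cell growth. Mean of at least three experiments, each in duplicate.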
A word on the CC50: it is the concentration that lowers cell viability or growth by half. A low value points to greater toxicity to the cells. `CCN1CCc2c(c3cc(OC)c(OC)cc3c3cc(OC)c(OC)cc23)C1` came in with a CC50 above 4000 nM.

The next data set deals with NCI-H460. As to the kind of experiment: Growth inhibition of human NCI-H460 cells. The format is functional.
Settings: not given
The essentials: as §1
As for `COc1cc2c3c(c4cc(OC)c(OC)cc4c2cc1OC)CN1CCCCC1C3` (stereo not given), halving of growth (GI50) required 100 nM.

Turning to `CCN1CCc2c(c3cc(OC)c(OC)cc3c3cc(OC)c(OC)cc23)C1`, the GI50 stood at 1010 nM.

A further data set deals with A549. As to the kind of experiment: Growth inhibition of human A549 cells.
Settings: not given
Format: functional. The essentials:
as §1
`CCN1CCc2c(c3cc(OC)c(OC)cc3c3cc(OC)c(OC)cc23)C1` gave a GI50 of 970 nM.

The next data set relates to RAW264.7. In words: Antiinflammatory activity in mouse RAW264.7 cells assessed as inhibition of LPS-induced nitric oxide production incubated for 18 hrs by nitrate/nitrite assay. Format: functional, cell-based. Conditions: RAW264.7, 18 h. The essentials: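 RAW264.7 seeded 65000 cells/well, cultured 24 h, then medium replaced with complete medium containing IFNγ (20 ng/mL)/LPS (5 μg/mL) plus compound at various concentrations for 18 h; nitric oxide measured by Nitrate/Nitrite kit. EC50 as mean of at least three experiments, each in duplicate.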
Consider `CCN1CCc2c(c3cc(OC)c(OC)cc3c3cc(OC)c(OC)cc23)C1`, for which the EC50 was found to be 1420 nM.
